Measurements as given in ChEMBL document CHEMBL1811814, “Synthesis and evaluation of indole, pyrazole, chromone and pyrimidine based conjugates for tumor growth inhibitory activities--development of highly efficacious cytotoxic agents” (Eur J Med Chem, 2010).

Tests used:
Format in all cases: functional
OVCAR-3 [1] = assay: Growth inhibition of human OVCAR3 cells
PC-3 = assay: Growth inhibition of human PC3 cells
HT-29 = assay: Growth inhibition of human HT-29 cells assessed tumor cell growth at 10^-5 M; parameters: scale not given: the % may be the effect or the level left
How it was run: (§1)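 NCI 60-human-tumor-cell-line panel screen. Each compound was tested at a single concentration of 10^-5 M, and percent growth of tumor cells was recorded for each cell line. Growth inhibition was expressed from these percent-growth values.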

UACC-62 = assay: Growth inhibition of human UACC62 cells assessed tumor cell growth at 10^-5 M; parameters: scale not given: the % may be the effect or the level left
How it was run: (§2)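 Single-dose screen at 10^-5 M across the 60 human tumor cell line panel, run to NCI standards. The value is the percent growth of each cell line in the presence of compound. Compounds active at this dose moved on to five-concentration testing (10^-4 to 10^-8 M).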

NCI-H460 [2] = assay: Growth inhibition of human NCI-H460 cells assessed tumor cell growth at 10^-5 M; parameters: scale not given: the % may be the effect or the level left; how it was run: as §1
M14 [3] = assay: Growth inhibition of human M14 cells assessed tumor cell growth at 10^-5 M; parameters: scale not given: the % may be the effect or the level left; how it was run: as §1
LOX IMVI = assay: Growth inhibition of human LOXIMVI cells
EKVX [4] = assay: Growth inhibition of human EKVX cells assessed tumor cell growth at 10^-5 M; parameters: scale not given: the % may be the effect or the level left; how it was run: as §1
SR = assay: Growth inhibition of human SR cells assessed tumor cell growth at 10^-5 M; parameters: scale not given: the % may be the effect or the level left; how it was run: as §2
[5] = Growth inhibition of human Hs 578T cells assessed tumor cell growth at 10^-5 M; parameters: scale not given: the % may be the effect or the level left; how it was run: as §1
SNB-75 = assay: Growth inhibition of human SNB75 cells assessed tumor cell growth at 10^-5 M; parameters: scale not given: the % may be the effect or the level left; how it was run: as §2
OVCAR-5 = assay: Growth inhibition of human OVCAR5 cells
K562 = assay: Growth inhibition of human K562 cells assessed tumor cell growth at 10^-5 M; parameters: scale not given: the % may be the effect or the level left; how it was run: as §1
EKVX [6] = assay: Growth inhibition of human EKVX cells
M14 [7] = assay: Growth inhibition of human M14 cells
Malme-3M = assay: Growth inhibition of human MALME-3M cells
CCRF-CEM = assay: Growth inhibition of human CCRF-CEM cells assessed tumor cell growth at 10^-5 M; parameters: scale not given: the % may be the effect or the level left; how it was run: as §1
SK-OV-3 [8] = assay: Growth inhibition of human SKOV3 cells
UO-31 = assay: Growth inhibition of human UO31 cells assessed tumor cell growth at 10^-5 M; parameters: scale not given: the % may be the effect or the level left; how it was run: as §2
SN12C [9] = assay: Growth inhibition of human SN12C cells assessed tumor cell growth at 10^-5 M; parameters: scale not given: the % may be the effect or the level left; how it was run: as §1
NCI-H460 [10] = assay: Growth inhibition of human NCI-H460 cells
SN12C [11] = assay: Growth inhibition of human SN12C cells
MDA-MB-435 = assay: Growth inhibition of human MDA-MB-435 cells
NCI-H226 = assay: Growth inhibition of human NCI-H226 cells assessed tumor cell growth at 10^-5 M; parameters: scale not given: the % may be the effect or the level left; how it was run: as §1
SNB-19 [12] = assay: Growth inhibition of human SNB19 cells
OVCAR-4 [13] = assay: Growth inhibition of human OVCAR4 cells assessed tumor cell growth at 10^-5 M; parameters: scale not given: the % may be the effect or the level left; how it was run: as §1
T47D = assay: Growth inhibition of human T47D cells assessed tumor cell growth at 10^-5 M; parameters: scale not given: the % may be the effect or the level left; how it was run: as §2
SF-295 = assay: Growth inhibition of human SF295 cells
DU-145 = assay: Growth inhibition of human DU145 cells assessed tumor cell growth at 10^-5 M; parameters: scale not given: the % may be the effect or the level left; how it was run: as §1
SF-539 = assay: Growth inhibition of human SF539 cells
MCF7 = assay: Growth inhibition of human MCF7 cells assessed tumor cell growth at 10^-5 M; parameters: scale not given: the % may be the effect or the level left; how it was run: as §1
SW-620 = assay: Growth inhibition of human SW620 cells
[14] = Growth inhibition of human […] cells assessed tumor cell growth at 10^-5 M; parameters: scale not given: the % may be the effect or the level left; how it was run: as §1
OVCAR-4 [15] = assay: Growth inhibition of human OVCAR4 cells
HCT-15 [16] = assay: Growth inhibition of human HCT15 cells
OVCAR-3 [17] = assay: Growth inhibition of human OVCAR3 cells assessed tumor cell growth at 10^-5 M; parameters: scale not given: the % may be the effect or the level left; how it was run: as §1
MOLT-4 = assay: Growth inhibition of human MOLT4 cells
IGROV-1 = assay: Growth inhibition of human IGROV1 cells
How it was run: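 Follow-up panel testing at five concentrations (10^-4, 10^-5, 10^-6, 10^-7 and 10^-8 M) across the 60 human tumor cell lines. GI50 was obtained for each line from the concentration-response data, with the panel average GI50 also reported.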

HCT-15 [18] = assay: Growth inhibition of human HCT15 cells assessed tumor cell growth at 10^-5 M; parameters: scale not given: the % may be the effect or the level left; how it was run: as §1
TK-10 = assay: Growth inhibition of human TK10 cells
A549 = assay: Growth inhibition of human A549 cells
KM12 = assay: Growth inhibition of human KM12 cells assessed tumor cell growth at 10^-5 M; parameters: scale not given: the % may be the effect or the level left; how it was run: as §1
COLO 205 = assay: Growth inhibition of human COLO205 cells assessed tumor cell growth at 10^-5 M; parameters: scale not given: the % may be the effect or the level left; how it was run: as §1
A498 = assay: Growth inhibition of human A498 cells
SF-268 = assay: Growth inhibition of human SF268 cells
SK-MEL-28 = assay: Growth inhibition of human SK-MEL-28 cells assessed tumor cell growth at 10^-5 M; parameters: scale not given: the % may be the effect or the level left; how it was run: as §1
SNB-19 [19] = assay: Growth inhibition of human SNB19 cells assessed tumor cell growth at 10^-5 M; parameters: scale not given: the % may be the effect or the level left; how it was run: as §2
NCI/ADR-RES = assay: Growth inhibition of human NCI/ADR-RES cells assessed tumor cell growth at 10^-5 M; parameters: scale not given: the % may be the effect or the level left; how it was run: as §1
ACHN = assay: Growth inhibition of human ACHN cells assessed tumor cell growth at 10^-5 M; parameters: scale not given: the % may be the effect or the level left; how it was run: as §1
SK-OV-3 [20] = assay: Growth inhibition of human SKOV3 cells assessed tumor cell growth at 10^-5 M; parameters: scale not given: the % may be the effect or the level left; how it was run: as §1
HOP-92 = assay: Growth inhibition of human HOP92 cells assessed tumor cell growth at 10^-5 M; parameters: scale not given: the % may be the effect or the level left; how it was run: as §1
MDA-MB-468 = assay: Growth inhibition of human MDA-MB-468 cells
[21] = read-out: LC50 (the source's name)

## O=C1/C(=C\c2ccccn2)c2ccccc2N1c1c(Cl)cccc1Cl
OVCAR-3 [1]
  GI50: 1.7 µM
OVCAR-3 [1]; [21]
  CC50: 6.9 µM
PC-3
  GI50: 2.2 µM
PC-3; [21]
  CC50: 93.3 µM
HT-29
  Activity: 10.75%
UACC-62
  Activity: 24.91%
NCI-H460 [2]
  Activity: -29.25%
M14 [3]
  Activity: -43.6%
LOX IMVI
  GI50: 1.7 µM
LOX IMVI; [21]
  CC50: 6.4 µM
EKVX [4]
  Activity: 27.21%
SR
  Activity: -4.3%
[5]
  Activity: 22.94%
SNB-75
  Activity: -17.92%
OVCAR-5
  GI50: 2.4 µM
OVCAR-5; [21]
  CC50: > 100 µM
K562
  Activity: 9.42%
EKVX [6]
  GI50: 2 µM
EKVX [6]; [21]
  CC50: > 100 µM
M14 [7]
  GI50: 1.7 µM
M14 [7]; [21]
  CC50: 7.7 µM
Malme-3M
  GI50: 1.9 µM
Malme-3M; [21]
  CC50: 16.9 µM
CCRF-CEM
  Activity: 8.81%
SK-OV-3 [8]
  GI50: 3.4 µM
SK-OV-3 [8]; [21]
  CC50: 74.1 µM
UO-31
  Activity: 16.75%
SN12C [9]
  Activity: 18.08%
NCI-H460 [10]
  GI50: 1.8 µM
NCI-H460 [10]; [21]
  CC50: 7 µM
SN12C [11]
  GI50: 2.2 µM
SN12C [11]; [21]
  CC50: 58.8 µM
MDA-MB-435
  GI50: 1.8 µM
MDA-MB-435; [21]
  CC50: 61.6 µM
NCI-H226
  Activity: 25.22%
SNB-19 [12]
  GI50: 2.2 µM
SNB-19 [12]; [21]
  CC50: 32.3 µM
OVCAR-4 [13]
  Activity: -7.46%
T47D
  Activity: 12.74%
SF-295
  GI50: 1.7 µM
SF-295; [21]
  CC50: 13.8 µM
DU-145
  Activity: -0.09%
SF-539
  GI50: 2.4 µM
SF-539; [21]
  CC50: > 100 µM
MCF7
  Activity: -10.81%
SW-620
  GI50: 1.9 µM
SW-620; [21]
  CC50: 6.7 µM
[14]
  Activity: -12.52%
OVCAR-4 [15]
  GI50: 3.7 µM
OVCAR-4 [15]; [21]
  CC50: > 100 µM
HCT-15 [16]
  GI50: 2 µM
HCT-15 [16]; [21]
  CC50: 28.8 µM
OVCAR-3 [17]
  Activity: 27.36%
MOLT-4
  GI50: 4.4 µM
  LC50: > 100 µM
IGROV-1
  GI50: 1.7 µM
HCT-15 [18]
  Activity: 12.58%
TK-10
  GI50: 3 µM
TK-10; [21]
  CC50: 50.1 µM
A549
  GI50: 1.9 µM
A549; [21]
  CC50: 43.6 µM
KM12
  Activity: -2.11%
COLO 205
  Activity: -1.34%
A498
  GI50: 2.9 µM
A498; [21]
  CC50: 72.4 µM
SF-268
  GI50: 3.6 µM
SF-268; [21]
  CC50: 40.7 µM
SK-MEL-28
  Activity: -10.05%
SNB-19 [19]
  Activity: 34.85%
NCI/ADR-RES
  Activity: -26.73%
ACHN
  Activity: 19.58%
SK-OV-3 [20]
  Activity: 39.19%
HOP-92
  Activity: -7.93%
MDA-MB-468
  GI50: 0.9 µM
MDA-MB-468; [21]
  CC50: 7.4 µM
